Data on 40 compounds can be found in ChEMBL document CHEMBL4513216, “Probing the Open Global Health Chemical Diversity Library for Multistage-Active Starting Points for Next-Generation Antimalarials” (ACS Infect Dis, 2020).

This data set is described as follows: Toxicity liver stage against HepG2, at 10uM. The class given is cell-based. Further details: test concentration 10 uM, cell line HepG2-A16-CD81EGFP. The note with it: human, HepG2-A16-CD81EGFP cells; read-out: INHIBITION
A digest of the protocol:
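Uninfected HepG2-A16-CD81EGFP cells, 3 × 10^3 per well, 1536-well, plated on prespotted compound at 10 μM final, parasite-free screening media added to match infected plates; puromycin 10 μM positive, DMSO 0.5% negative; run in parallel with 48 h PbLuc assay at 37 °C, 5% CO2; viability by CellTiter-Glo luminescence, normalized to controls.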
On to `COc1ccc(CC(C)Nc2cccc(SC)c2)cc1` (stereo not given), for which the cytotoxicity at 10 µM was found to be 11.6%. To `Cc1ccc(-c2cc(N)c(=O)n(C(C)C(=O)NC(C)C)n2)o1` (stereo not given) belongs -6.69%; to `COc1ncccc1CNC(=O)N1CCC(CN2CCOCC2)CC1`, -39.2%; to `COC(=O)CC(NC(=O)c1cc(OC)c2c(c1)OCCO2)c1cccs1` (stereo not given), 2.01%. Then `CCS(=O)(=O)N1CCC(Nc2c(Cl)cccc2C#N)CC1`, with -0.85%.

As to `Cc1cc(NCc2csc(C)n2)no1`, the cytotoxicity at 10 µM came to 9.48%. Turning to `CCCn1nc2c(cc1=O)CN(C(C)C(=O)Nc1nccs1)CC2` (stereo not given), the cytotoxicity at 10 µM is -1.99%. To `CCCC(=O)N(CC)C(c1cccnc1)c1ccc2c(c1)CCO2` (stereo not given) belongs 0.217%; to `COCCOc1ccccc1C(=O)Nc1c(C)cnn1CC1CC1`, 1.13%. To `COCC(O)CN(C)C(=O)NCc1ccc(S(C)(=O)=O)cc1` (stereo not given) belongs 1.72%; to `O=C(NCCCN1CCN(c2ncccn2)CC1)NCC1CCCO1` (stereo not given), -43.1%; to `CC(C)NC(=O)N1CCC2(CC1)Cc1ccccc1CNC2=O`, 1.33%. Then `Cc1nc([C@@H]2C[C@H]3CN(Cc4ccc5c(c4)OCO5)C[C@H]3O2)no1`, with -115%; and `COc1ccc(C(=O)NC2CC2)c(OC2CCN(C3CCC3)CC2)c1`, with 0.542%. Turning to `CCn1ccnc1C1CCN(C(=O)Nc2ccc(OC)cc2)CC1`, the cytotoxicity at 10 µM was -1.77%. To `COC[C@]1(O)CCN(C2CCN(c3ccc(Cl)cc3)CC2)CC1(C)C` belongs -0.75%; to `CNc1nccc(-c2cn(C)nc2C)n1`, -6.59%; to `Cc1ccc(CN2CCN(C(=O)CCc3nc(Cl)n[nH]3)CC2=O)cc1`, -0.903%. For `O=C(N1CCOCC1)N1CCC(Nc2ccncn2)CC1`, the cytotoxicity at 10 µM was -57%. Regarding `Cc1cc(C)n(CC(C)Nc2ncnc3c2CCNC3)n1` (stereo not given), the cytotoxicity at 10 µM was determined as 3.37%.

For the compound `CCc1nccn1CCC(=O)N1CCCC1c1ccc(F)cc1` (stereo not given), the cytotoxicity at 10 µM is 1.58%. To `Cc1ccc(NC(=O)[C@@H]2C[C@H](C(=O)O)CN(Cc3sccc3C)C2)cn1` belongs 11%. `Cc1ncsc1C(=O)N1CCCC(CO)(CC2CC2)C1` (stereo not given): the cytotoxicity at 10 µM is -1.5%. Then `CC(C)=CCC1(CO)CCCN(Cc2cnc(N3CCOCC3)nc2)C1` (stereo not given), with -2.6%; and `O=C(c1ncc(F)cc1F)N1CCC(c2ncc[nH]2)CC1`, with -3.73%; and `O=C(Cc1n[nH]c(-c2cncc(Br)c2)n1)NCc1ccncc1`, with -6.3%. To `CCCN1CCN(C(=O)Cc2cccnc2)[C@H]2CS(=O)(=O)C[C@H]21` belongs -8.26%; to `Cc1noc(C)c1C(=O)NCCSCc1cccs1`, -4.89%; to `COc1ccc(C(=O)Nc2cnn(CCN3CCOCC3)c2)c(O)c1`, -3.92%.

In the case of `Cc1ccc(CNC(=O)N2CCN(Cc3ccsc3)CC2)n1C`, the cytotoxicity at 10 µM amounted to 9.58%. Take `CC1CN(C(=O)CN(Cc2ccco2)C2CC2)CCO1` (stereo not given): the cytotoxicity at 10 µM stood at 3.97%. Turning to `CCc1nc(CN2CCCC(NCc3cc(C)no3)C2)no1` (stereo not given), the cytotoxicity at 10 µM was 1.59%. Turning to `COCC1CC2(CCN(c3cccc(C)n3)CC2)CN1C(C)C` (stereo not given), the cytotoxicity at 10 µM was -109%. In the case of `CN1C(=O)CC(c2ccncc2)C12CCN(c1ncccn1)CC2` (stereo not given), the cytotoxicity at 10 µM is -108%.

In the case of `COCCN1CCOCC2(CCN(c3cnccn3)CC2)C1`, the cytotoxicity at 10 µM was -87.4%. Then `CCCN1CCC(c2nc3ccc(C)cn3n2)CC1`, with -118%. As to `O=C(NC1CC(F)(F)C1)[C@]12COC[C@H]1CN(Cc1cccnc1)C2`, the cytotoxicity at 10 µM was -109%.

On to `c1cnc(N2CCC3(CN(CC4CCOC4)C3)C2)nc1` (stereo not given), for which the cytotoxicity at 10 µM was -5.77%. Turning to `Cn1cc(-c2ncc3c(c2C(=O)O)CCN(Cc2ccccn2)C3)cn1`, the cytotoxicity at 10 µM was -107%. Then `CN1CCN(Cc2cccnc2)C(=O)C12CCN(CC1CCOC1)CC2` (stereo not given), with -106%.
